# Laboratory results reported in paper PMC4254850 (Clinical cancer research : an official journal of the …, 2014).
# “Also recorded” adds a separate entry of the source.
# Assays:
# [1] = Plasma pharmacokinetics, LC/MS/MS, non-compartmental analysis; format: in vivo, human; conditions: for AUC(0-t) / Cmax / half-life: human, plasma, po
# advanced solid tumors = experiment: Tumor response; format: in vivo, human
# Method in brief: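 Response assessed by RECIST v1.1 using imaging at baseline and every two cycles in patients dosed orally, QD or BID, in 28-day cycles. Response data summarised with descriptive statistics.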
smiles,measurement,setting,value
CS(=O)(=O)N1CCc2c(-c3cnc(N)nc3)nc(N3CCOCC3)nc21 [CH5132799],Accumulation ratio,"[1]; 2mg (QD), AUC0-24h repeat dose / single dose, mean, n=3",0.912(3)
same,Accumulation ratio,"[1]; 4 mg (QD), AUC0-24h repeat dose / single dose, mean, n=3",1.54(3)
same,Accumulation ratio,"[1]; 8 mg (QD), AUC0-24h repeat dose / single dose, mean, n=2",1.22(2)
same,Accumulation ratio,"[1]; 16 mg (QD), AUC0-24h repeat dose / single dose, n=1",0.972(1)
same,Accumulation ratio,"[1]; 32 mg (QD), AUC0-24h repeat dose / single dose, mean, n=2",1.57(2)
same,Accumulation ratio,"[1]; 48 mg (BID), AUC0-12h repeat dose / single dose, mean, n=2",1.10(2)
same,Accumulation ratio,"[1]; 56 mg (BID), AUC0-12h repeat dose / single dose, mean, n=2",1.72(2)
same,Accumulation ratio,"[1]; 56 mg (QD), AUC0-24h repeat dose / single dose, mean, n=3",1.07(3)
same,Accumulation ratio,"[1]; 72 mg (BID), AUC0-12h repeat dose / single dose, n=1",2.25(1)
same,Accumulation ratio,"[1]; 96 mg (QD), AUC0-24h repeat dose / single dose, mean, n=3",0.640(3)
same,AUC at doses above the dose-proportional range,[1]; doses above 56 mg QD,no further increase in AUC; also recorded: no significant increments in AUC
same,AUC(0-t),"[1]; 2 mg, AUC0-24h, 2mg (QD), repeat dose, mean, n=3",48.8 ng·h/mL
same,AUC(0-t),"[1]; 2 mg, AUClast, 2mg (QD), single dose, mean, n=3, AUClast = AUC0-72h",53 ng·h/mL
same,Cmax,"[1]; 2 mg, 2mg (QD), repeat dose, mean, n=3",9.92 ng/mL
same,Cmax,"[1]; 2 mg, 2mg (QD), single dose, mean, n=3",10 ng/mL
same,half-life,"[1]; 2 mg, t1/2, 2mg (QD), single dose, mean, n=3",7.52 h
same,AUC(0-t),"[1]; 4 mg, AUC0-24h, 4 mg (QD), repeat dose, mean, n=3",167 ng·h/mL
same,AUC(0-t),"[1]; 4 mg, AUClast, 4 mg (QD), single dose, mean, n=3, AUClast = AUC0-72h",112 ng·h/mL
same,Cmax,"[1]; 4 mg, 4 mg (QD), repeat dose, mean, n=3",22.5 ng/mL
same,Cmax,"[1]; 4 mg, 4 mg (QD), single dose, mean, n=3",17.2 ng/mL
same,half-life,"[1]; 4 mg, t1/2, 4 mg (QD), single dose, mean, n=3",8.3 h
same,AUC(0-t),"[1]; 8 mg, AUC0-24h, 8 mg (QD), repeat dose, mean, n=2",159 ng·h/mL
same,AUC(0-t),"[1]; 8 mg, AUClast, 8 mg (QD), single dose, mean, n=3, AUClast = AUC0-72h",133 ng·h/mL
same,Cmax,"[1]; 8 mg, 8 mg (QD), repeat dose, mean, n=2",46.3 ng/mL
same,Cmax,"[1]; 8 mg, 8 mg (QD), single dose, mean, n=3",41.1 ng/mL
same,half-life,"[1]; 8 mg, t1/2, 8 mg (QD), single dose, mean, n=3",23.7 h
same,AUC(0-t),"[1]; 16 mg, AUC0-24h, 16 mg (QD), repeat dose, mean, n=2",621 ng·h/mL
same,AUC(0-t),"[1]; 16 mg, AUClast, 16 mg (QD), single dose, n=1, AUClast = AUC0-72h",883 ng·h/mL
same,Cmax,"[1]; 16 mg, 16 mg (QD), repeat dose, mean, n=3",100 ng/mL
same,Cmax,"[1]; 16 mg, 16 mg (QD), single dose, n=1",113 ng/mL
same,half-life,"[1]; 16 mg, t1/2, 16 mg (QD), single dose, n=1",13.7 h
same,AUC(0-t),"[1]; 32 mg, AUC0-24h, 32 mg (QD), repeat dose, mean, n=2",1740 ng·h/mL
same,AUC(0-t),"[1]; 32 mg, AUClast, 32 mg (QD), single dose, mean, n=4, AUClast = AUC0-72h",859 ng·h/mL
same,Cmax,"[1]; 32 mg, 32 mg (QD), repeat dose, mean, n=3",345 ng/mL
same,Cmax,"[1]; 32 mg, 32 mg (QD), single dose, mean, n=4",165 ng/mL
same,half-life,"[1]; 32 mg, t1/2, 32 mg (QD), single dose, mean, n=4",12.2 h
same,half-life,[1]; 48 mg,10.2 h
same,AUC(0-t),"[1]; 48 mg, AUC0-24h, 48 mg (BID) = MTD, repeat dose (steady state), mean, n=5, calculated based on data from 0 to 12 hours (AUC0-12h)",1550 ng·h/mL
same,AUC(0-t),"[1]; 48 mg, AUClast, 48 mg (BID) = MTD, single dose, mean, n=4, AUClast = AUC0-72h",1270 ng·h/mL
same,Cmax,"[1]; 48 mg, 48 mg (BID) = MTD, repeat dose (steady state), mean, n=5",175 ng/mL
same,Cmax,"[1]; 48 mg, 48 mg (BID) = MTD, single dose, mean, n=5",172 ng/mL
same,AUC(0-t),"[1]; 56 mg, AUC0-24h, 56 mg (BID), repeat dose, mean, n=2, calculated based on data from 0 to 12 hours (AUC0-12h)",5940 ng·h/mL
same,AUC(0-t),"[1]; 56 mg, AUC0-24h, 56 mg (QD), repeat dose, mean, n=3",748 ng·h/mL
same,AUC(0-t),"[1]; 56 mg, AUClast, 56 mg (BID), single dose, mean, n=5, AUClast = AUC0-72h",3030 ng·h/mL
same,AUC(0-t),"[1]; 56 mg, AUClast, 56 mg (QD), single dose, mean, n=3, AUClast = AUC0-72h",969 ng·h/mL
same,Cmax,"[1]; 56 mg, 56 mg (BID), repeat dose, mean, n=3",331 ng/mL
same,Cmax,"[1]; 56 mg, 56 mg (BID), single dose, mean, n=5",428 ng/mL
same,Cmax,"[1]; 56 mg, 56 mg (QD), repeat dose, mean, n=3",184 ng/mL
same,Cmax,"[1]; 56 mg, 56 mg (QD), single dose, mean, n=3",163 ng/mL
same,half-life,"[1]; 56 mg, t1/2, 56 mg (BID), single dose, mean, n=5",16.3 h
same,half-life,"[1]; 56 mg, t1/2, 56 mg (QD), single dose, mean, n=3",14.5 h
same,AUC(0-t),"[1]; 72 mg, AUC0-24h, 72 mg (BID), repeat dose, n=1, calculated based on data from 0 to 12 hours (AUC0-12h)",5580 ng·h/mL
same,AUC(0-t),"[1]; 72 mg, AUClast, 72 mg (BID), single dose, mean, n=3, AUClast = AUC0-72h",2480 ng·h/mL
same,Cmax,"[1]; 72 mg, 72 mg (BID), repeat dose, n=1",631 ng/mL
same,Cmax,"[1]; 72 mg, 72 mg (BID), single dose, mean, n=3",265 ng/mL
same,half-life,"[1]; 72 mg, t1/2, 72 mg (BID), single dose, mean, n=3",18.3 h
same,AUC(0-t),"[1]; 96 mg, AUC0-24h, 96 mg (QD), repeat dose, mean, n=3",691 ng·h/mL
same,AUC(0-t),"[1]; 96 mg, AUClast, 96 mg (QD), single dose, mean, n=4, AUClast = AUC0-72h",1650 ng·h/mL
same,Cmax,"[1]; 96 mg, 96 mg (QD), repeat dose, mean, n=3",103 ng/mL
same,Cmax,"[1]; 96 mg, 96 mg (QD), single dose, mean, n=4",206 ng/mL
same,half-life,"[1]; 96 mg, t1/2, 96 mg (QD), single dose, mean, n=3",23.2 h
same,Dose range with dose proportionality of AUC,[1]; oral,2 to 56 mg
same,"Response by GCIG CA125 criteria, patient with PIK3CA H1047R-mutated clear cell ovarian cancer",advanced solid tumors; 48 mg BID,partial response; also recorded: GCIG CA125 response
same,Time on study of patient with GCIG CA125 response,advanced solid tumors; 48 mg BID,6 cycles
same,"Clinical response, heavily pre-treated patient with triple negative breast cancer (no PIK3CA or AKT mutations)",advanced solid tumors; 72 mg BID,marked symptomatic and objective improvement in their cutaneous skin lesions
same,RECIST partial or complete responses,advanced solid tumors; all patients,no RECIST partial or complete responses
same,Study participants with best response of stable disease by RECIST,advanced solid tumors; all patients,21%
